{"source": "ChEMBL document CHEMBL4052590", "about": "“Anti-Osteoporotic Activity of Harpagoside by Upregulation of the BMP2 and Wnt Signaling Pathways in Osteoblasts and Suppression of Differentiation in Osteoclasts” (J Nat Prod, 2017)", "key": {"MC3T3-E1 [1]": {"tested_on": "MC3T3-E1", "test": "Increase in OPG mRNA expression in mouse MC3T3-E1 cells up to 4 uM after 48 hrs in presence of ascorbic acid and beta-glycerophosphate by real-time PCR analysis", "assay_type": "functional, cell-based", "summary_of_the_method": "(§1)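 MC3T3-E1 cells stimulated with 400 μM ascorbic acid and 5 mM β-glycerophosphate, with or without compound, 48 h. TRIzol RNA, real-time RT-PCR: 40 cycles of 95 °C 20 s, 56 °C 20 s, 72 °C 30 s. Ct of each transcript […] β-actin Ct, expressed relative to control samples.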"}, "MC3T3-E1 [2]": {"tested_on": "MC3T3-E1", "test": "Upregulation of OPG protein expression in mouse MC3T3-E1 cells up to 4 uM after 48 hrs in presence of ascorbic acid and beta-glycerophosphate by Western blot analysis", "assay_type": "functional, cell-based"}, "MC3T3-E1 [3]": {"tested_on": "MC3T3-E1", "test": "Upregulation of OCN protein expression in mouse MC3T3-E1 cells up to 4 uM after 48 hrs in presence of ascorbic acid and beta-glycerophosphate by Western blot analysis", "assay_type": "functional, cell-based"}, "Mus musculus [4]": {"species_on_record": "Mus musculus", "test": "Activation of Wnt signaling pathway in mouse MC3T3-E1 cells assessed as increase in BMP2 protein expression up to 4 uM after 48 hrs in presence of ascorbic acid and beta-glycerophosphate by Western blot analysis", "assay_type": "cell-based", "summary_of_the_method": "(§2)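 MC3T3-E1 cells given 400 μM ascorbic acid plus 5 mM β-glycerophosphate, exposed to test compound or not for 48 h. Lysed in boiling SDS sample buffer, protein measured by BCA. 40−50 μg of lysate run on 8% or 10% SDS-PAGE and transferred to PVDF. Blocked in 5% milk, probed with primary antibodies for 3 h at room temperature or overnight at 4 °C, detected by ECL.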"}, "Mus musculus [5]": {"species_on_record": "Mus musculus", "test": "Activation of Wnt signaling pathway in mouse MC3T3-E1 cells assessed as increase in Smad protein expression up to 4 uM after 48 hrs in presence of ascorbic acid and beta-glycerophosphate by Western blot analysis", "assay_type": "cell-based", "summary_of_the_method": "as §2"}, "MC3T3-E1 [6]": {"tested_on": "MC3T3-E1", "test": "Upregulation of beta-catenin protein expression in mouse MC3T3-E1 cells after 48 hrs in presence of ascorbic acid and beta-glycerophosphate by Western blot analysis", "assay_type": "functional, cell-based"}, "Mus musculus [7]": {"species_on_record": "Mus musculus", "test": "Activation of Wnt signaling pathway in mouse MC3T3-E1 cells assessed as upregulation of cyclin D1 protein expression after 48 hrs in presence of ascorbic acid and beta-glycerophosphate by Western blot analysis", "assay_type": "cell-based", "summary_of_the_method": "(§3)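 MC3T3-E1 cells with 400 μM ascorbic acid and 5 mM β-glycerophosphate, with or without compound, for 48 h. Whole-cell lysates (40−50 μg, BCA) separated by SDS-PAGE, blotted to PVDF. c-Myc and cyclin D1 probed with primary antibodies, then secondary antibody for 90 min, read by chemiluminescence.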"}, "Mus musculus [8]": {"species_on_record": "Mus musculus", "test": "Activation of Wnt signaling pathway in mouse MC3T3-E1 cells assessed as upregulation of C-Myc protein expression after 48 hrs in presence of ascorbic acid and beta-glycerophosphate by Western blot analysis", "assay_type": "cell-based", "summary_of_the_method": "as §3"}, "[9]": {"test": "Cytotoxicity against mouse osteoclasts assessed as effect on cell survival up to 4 uM after 72 hrs by MTT assay", "assay_type": "cell-based, Osteoclast", "conditions": "read-out: Survival"}, "Osteoclast": {"tested_on": "Osteoclast", "test": "Inhibition of RANKL/M-CSF-induced osteoclast differentiation in mouse bone marrow-derived osteoclasts assessed as downregulation of NFATc1 protein expression up to 4 uM after 48 hrs by Western blot analysis", "assay_type": "functional, cell-based", "summary_of_the_method": "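Mouse bone marrow cells were taken from 4-week-old mice and primed 24 h in 30 ng/mL M-CSF. They were then given 100 ng/mL RANKL plus 30 ng/mL M-CSF, with or without compound, for 48 h. Lysates were made in boiling SDS buffer and quantified by BCA. 40–50 μg was run on SDS-PAGE and immunoblotted on PVDF with β-actin reference and ECL read-out.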"}, "Mus musculus [10]": {"tested_on": "Mus musculus", "test": "Anti-osteoporotic activity in po dosed OVX-induced bone loss ICR mouse model assessed as decrease in trabecular bone destruction in femur administered for 12 weeks by microcomputed tomography", "assay_type": "functional, organism-based"}, "Mus musculus [11]": {"tested_on": "Mus musculus", "test": "Anti-osteoporotic activity in po dosed OVX-induced bone loss ICR mouse model assessed as increase in bone mineral density administered for 12 weeks by microcomputed tomography", "assay_type": "functional, organism-based"}, "Mus musculus [12]": {"tested_on": "Mus musculus", "test": "Anti-osteoporotic activity in ovariectomized ICR mouse assessed as increase in trabecular thickness in femur at 2 to 10 mg/kg, po after 12 weeks by microcomputed tomography", "assay_type": "functional, organism-based"}, "Mus musculus [13]": {"tested_on": "Mus musculus", "test": "Anti-osteoporotic activity in ovariectomized ICR mouse assessed as suppression of changes in trabecular separation in femur at 2 to 10 mg/kg, po after 12 weeks by microcomputed tomography", "assay_type": "functional, organism-based"}, "Mus musculus [14]": {"tested_on": "Mus musculus", "test": "Anti-osteoporotic activity in ovariectomized ICR mouse assessed as suppression of changes in structure model index levels in femur at 2 to 10 mg/kg, po after 12 weeks by microcomputed tomography", "assay_type": "functional, organism-based"}, "Mus musculus [15]": {"tested_on": "Mus musculus", "test": "Decrease in OVX-induced increase in body weight in ICR mouse at 2 to 10 mg/kg, po for 12 weeks", "assay_type": "functional, organism-based"}, "Mus musculus [16]": {"tested_on": "Mus musculus", "test": "Effect on calcium level in serum of OVX-induced bone loss ICR mouse model at 5 mg/kg, po for 12 weeks by ELISA (reference value: 9.3 +/- 0.3 mg/dl)", "assay_type": "functional"}, "Mus musculus [17]": {"tested_on": "Mus musculus", "test": "Effect on […] level in serum of OVX-induced bone loss ICR mouse model at 2 mg/kg, po for 12 weeks by ELISA (reference value: 8.2 +/- 0.4 mg/dl)", "assay_type": "functional"}, "Mus musculus [18]": {"tested_on": "Mus musculus", "test": "Effect on […] level in serum of OVX-induced bone loss ICR mouse model at 10 mg/kg, po for 12 weeks by ELISA (reference value: 8.2 +/- 0.4 mg/dl)", "assay_type": "functional"}, "Mus musculus [19]": {"tested_on": "Mus musculus", "test": "Effect on TRAP activity in serum of OVX-induced bone loss ICR mouse model at 2 mg/kg, po for 12 weeks (reference value: 19.8 +/- 1.0 U/L)", "assay_type": "functional"}, "Mus musculus [20]": {"tested_on": "Mus musculus", "test": "Effect on TRAP activity in serum of OVX-induced bone loss ICR mouse model at 5 mg/kg, po for 12 weeks (reference value: 19.8 +/- 1.0 U/L)", "assay_type": "functional"}, "Mus musculus [21]": {"tested_on": "Mus musculus", "test": "Effect on TRAP activity in serum of OVX-induced bone loss ICR mouse model at 10 mg/kg, po for 12 weeks (reference value: 19.8 +/- 1.0 U/L)", "assay_type": "functional"}, "Mus musculus [22]": {"tested_on": "Mus musculus", "test": "Effect on osteocalcin level in serum of OVX-induced bone loss ICR mouse model at 2 mg/kg, po for 12 weeks by ELISA (reference value: 176.9 +/- 4.7 ng/ml)", "assay_type": "functional"}, "Mus musculus [23]": {"tested_on": "Mus musculus", "test": "Effect on osteocalcin level in serum of OVX-induced bone loss ICR mouse model at 10 mg/kg, po for 12 weeks by ELISA (reference value: 176.9 +/- 4.7 ng/ml)", "assay_type": "functional"}, "Mus musculus [24]": {"tested_on": "Mus musculus", "test": "Effect on C-terminal telopeptide level in serum of OVX-induced bone loss ICR mouse model at 2 mg/kg, po for 12 weeks by ELISA (reference value: 95.7 +/- 3.8 ng/ml)", "assay_type": "functional"}, "MC3T3-E1 [25]": {"tested_on": "MC3T3-E1", "test": "Increase in OPN mRNA expression in 2 days differentiated mouse MC3T3-E1 cells up to 4 uM after 48 hrs in presence of ascorbic acid and beta-glycerophosphate by real-time PCR analysis", "assay_type": "functional, cell-based"}, "MC3T3-E1 [26]": {"tested_on": "MC3T3-E1", "test": "Increase in OPG to RANKL mRNA expression ratio in mouse MC3T3-E1 cells up to 4 uM after 48 hrs in presence of ascorbic acid and beta-glycerophosphate by real-time PCR analysis", "assay_type": "functional, cell-based", "summary_of_the_method": "as §1"}}, "note": "Calls of active or inactive are those of the source. No cut-off for these calls is given here."}
{"smiles": "C[C@]1(OC(=O)/C=C/c2ccccc2)C[C@@H](O)[C@]2(O)C=CO[C@@H](O[C@@H]3O[C@H](CO)[C@@H](O)[C@H](O)[C@H]3O)[C@@H]21", "note": "[HARPAGOSIDE]", "values": [{"measurement": "Activity", "setting": "MC3T3-E1 [1]", "value": "Active"}, {"measurement": "Activity", "setting": "MC3T3-E1 [2]", "value": "Active"}, {"measurement": "Activity", "setting": "MC3T3-E1 [3]", "value": "Active"}, {"measurement": "Activity", "setting": "Mus musculus [4]", "value": "Active"}, {"measurement": "Activity", "setting": "Mus musculus [5]", "value": "Active"}, {"measurement": "Activity", "setting": "MC3T3-E1 [6]", "value": "Dose-dependent effect"}, {"measurement": "Activity", "setting": "Mus musculus [7]", "value": "Dose-dependent effect"}, {"measurement": "Activity", "setting": "Mus musculus [8]", "value": "Dose-dependent effect"}, {"measurement": "viability at 72 h", "setting": "[9]", "value": "> 85", "unit": "%"}, {"measurement": "inhibition", "setting": "Osteoclast", "value": "Active"}, {"measurement": "Activity", "setting": "Mus musculus [10]", "value": "Dose-dependent effect"}, {"measurement": "Activity", "setting": "Mus musculus [11]", "value": "Dose-dependent effect"}, {"measurement": "Activity", "setting": "Mus musculus [12]", "value": "Active"}, {"measurement": "Activity", "setting": "Mus musculus [13]", "value": "Active"}, {"measurement": "Activity", "setting": "Mus musculus [14]", "value": "Active"}, {"measurement": "Activity", "setting": "Mus musculus [15]", "value": "Active"}, {"measurement": "Activity", "setting": "Mus musculus [16]", "value": 9.6, "unit": "mg/dL"}, {"measurement": "Activity", "setting": "Mus musculus [17]", "value": 7.9, "unit": "mg/dL"}, {"measurement": "Activity", "setting": "Mus musculus [18]", "value": 8.2, "unit": "mg/dL"}, {"measurement": "Activity", "setting": "Mus musculus [19]", "value": 10.4, "unit": "U/L"}, {"measurement": "Activity", "setting": "Mus musculus [20]", "value": 8.9, "unit": "U/L"}, {"measurement": "Activity", "setting": "Mus musculus [21]", "value": 7.7, "unit": "U/L"}, {"measurement": "Activity", "setting": "Mus musculus [22]", "value": 170, "unit": "ng/mL"}, {"measurement": "Activity", "setting": "Mus musculus [23]", "value": 156.9, "unit": "ng/mL"}, {"measurement": "Activity", "setting": "Mus musculus [24]", "value": 88.5, "unit": "ng/mL"}, {"measurement": "Activity", "setting": "MC3T3-E1 [25]", "value": "Dose-dependent effect"}, {"measurement": "Activity", "setting": "MC3T3-E1 [26]", "value": "Active"}]}
